We go through 19 molecules from ChEMBL document CHEMBL2157863, “Synthesis and evaluation of novologues as C-terminal Hsp90 inhibitors with cytoprotective activity against sensory neuron glucotoxicity” (J Med Chem, 2012).

Experiment [1] in a line: Cytoprotective activity against glucotoxicity in Sprague-Dawley rat DRG neurons assessed as cell viability at 1 uM by calcein-AM assay. The class given is functional. Particulars: DRG neuron, read-out: Activity. An outline of the steps:
(§1)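 Dorsal root ganglion neurons came from embryonic day 15–18 Sprague Dawley rats. They were trypsin-dissociated and grown on collagen in Neurobasal medium with 25 mM glucose, B-27 and 50 ng/ml NGF. Fluorodeoxyuridine and cytosine arabinoside were given for 2 days. On day 3, neurons received compound plus 20 mM excess glucose (45 mM total) for 4 h. Viability was read with 2 μM calcein AM, 30 min at 37°C, ex 485/em 520 nm, normalized to well protein.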

Experiment [2] can be described thus: Cytoprotective activity against glucotoxicity in Sprague-Dawley rat DRG neurons assessed as cell viability by calcein-AM assay. Type of experiment: functional. Conditions: DRG neuron. An outline of the steps: as §1
For experiment [3], the system named is Nucleic Acid. The experiment can be described thus: Activation of human HSP70 promoter transfected in rat 50B11 cells at 10 to 1000 nM after 16 hrs by luciferase reporter gene assay. The class given is cell-based. An outline of the steps: (§2)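 50B11 immortalized sensory neurons were grown in DMEM with 25 mM glucose, 10% FCS and 5 μg/ml blasticidin. They were lipofected with a luciferase reporter driven by the human Hsp70 promoter, which carries two heat shock elements. Cells were re-seeded after 24 h and exposed to compound for 16 h. Luciferase in lysates was normalized to total protein per well, with triplicate wells in at least three experiments.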
(In general: A reporter such as luciferase makes a cellular process visible.)

Experiment [4] concerns DRG neuron. Nature of the experiment: Induction of HSP70 protein expression in Sprague-Dawley rat DRG neurons at 10 to 1000 nM. The class given is functional. An outline of the steps: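 Rat embryonic DRG neurons were preincubated overnight with 10–1000 nM compound or DMSO, then exposed to 4 h hyperglycemia. Hsp70 and β-actin were measured by immunoblot. Band intensity of Hsp70 was normalized to β-actin and expressed as fold of control.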

Experiment [5] has as its system Nucleic Acid. The experiment can be described thus: Activation of human HSP70 promoter transfected in rat 50B11 cells at 1 uM after 16 hrs by luciferase reporter gene assay. Type of experiment: cell-based. The procedure, abridged: as §2
For experiment [6], the target named is T1, Heat shock protein HSP90 (Homo sapiens) (UniProt P07900+P08238). Nature of the experiment: Inhibition of HSP90 in human MCF7 cells assessed as degradation of Her2 up to 5 uM after 24 hrs by immunoblot analysis. The class given is cell-based. The procedure, abridged:
(§3)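 MCF7 cells were exposed to compound for 24 h. Lysates were immunoblotted for the Hsp90 clients Her2, Raf and Akt, with β-actin as loading control. Geldanamycin at 500 nM served as the positive control for client degradation.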
Background: A western blot detects proteins with antibodies after separation by electrophoresis.

The target in experiment [7] is T1, Heat shock protein HSP90 (Homo sapiens). The experiment can be described thus: Inhibition of HSP90 in human MCF7 cells assessed as degradation of Raf up to 5 uM after 24 hrs by immunoblot analysis. Type of experiment: cell-based. The procedure, abridged:
as §3

Experiment [8] has the same target. Nature of the experiment: Inhibition of HSP90 in human MCF7 cells assessed as degradation of Akt up to 5 uM after 24 hrs by immunoblot analysis. Type of experiment: cell-based. The procedure, abridged: as §3
A short description of experiment [9]: Ratio of KU-32 ED50 to compound ED50 for cytoprotective activity against glucotoxicity in Sprague-Dawley rat DRG neurons. The class given is functional, DRG neuron.

Each structure is given as a SMILES string. The source made the active and inactive calls. No cut-off for these calls is given here.

`CO[C@@H]1[C@@H](O)[C@@H](O)[C@H](Oc2ccc(CCNC(C)=O)c(-c3ccc(F)cc3)c2)OC1(C)C`: in [1], the viability at 1 µM is 75%.
With `COc1cccc(-c2cc(O[C@@H]3OC(C)(C)[C@H](OC)[C@@H](O)[C@H]3O)ccc2CCNC(C)=O)c1`, the viability at 1 µM in experiment [1] was 78%.
Same read-out and setting: in the case of `CO[C@@H]1[C@@H](O)[C@@H](O)[C@H](Oc2ccc(C3CC=CCC3NC(C)=O)c(-c3cccc(C(F)(F)F)c3)c2)OC1(C)C` (mixture of isomers) it was 69%.
As a reminder, the EC50 is the concentration at which the effect is half-maximal. For the molecule `CO[C@@H]1[C@@H](O)[C@@H](O)[C@H](Oc2ccc(CCNC(C)=O)c(-c3ccc4c(c3)OCO4)c2)OC1(C)C`, in [2], the EC50 was 18.4 nM. In addition, the result in [3] and in [4] was inactive. In addition, the viability at 1 µM in [1] is 83%.
Regarding `CO[C@@H]1[C@@H](O)[C@@H](O)[C@H](Oc2ccc(CCNC(C)=O)c(-c3ccc(C(F)(F)F)cc3)c2)OC1(C)C`, the viability at 1 µM in [1] is 74%.
Turning to `CO[C@@H]1[C@@H](O)[C@@H](O)[C@H](Oc2ccc(CCNC(C)=O)c(-c3ccccc3SC)c2)OC1(C)C`, the EC50 in experiment [2] was 384 nM. In addition, the viability at 1 µM in experiment [1] is 83%.
For the molecule `CO[C@@H]1[C@@H](O)[C@@H](O)[C@H](Oc2ccc(C3CC=CCC3NC(C)=O)c(-c3cccc(F)c3)c2)OC1(C)C` (mixture of isomers), the viability at 1 µM in [1] was 78%.
On the same count and under the same terms, the same measure for `CO[C@@H]1[C@@H](O)[C@@H](O)[C@H](Oc2ccc(CCNC(C)=O)c(-c3cccc(CN4CCOCC4)c3)c2)OC1(C)C`: 83%.
With `COc1ccccc1-c1cc(O[C@@H]2OC(C)(C)[C@H](OC)[C@@H](O)[C@H]2O)ccc1CCNC(C)=O`, the result in experiment [5] was Active. In [1], the viability at 1 µM was 92%.
For the molecule `CO[C@@H]1[C@@H](O)[C@@H](O)[C@H](Oc2ccc(CCNC(C)=O)c(-c3cccc(Cl)c3)c2)OC1(C)C`, in experiment [1], the viability at 1 µM is 90%.
Regarding `CO[C@@H]1[C@@H](O)[C@@H](O)[C@H](Oc2ccc3cc(NC(C)=O)c(=O)oc3c2C)OC1(C)C`, the EC50 in [2] was 240 nM. Also, the outcome in experiment [3] and in experiment [4] was Active. Also, the viability at 1 µM in experiment [1] is 86%.
Take `CO[C@@H]1[C@@H](O)[C@@H](O)[C@H](Oc2ccc(CCNC(C)=O)c(-c3cccc(F)c3)c2)OC1(C)C` [CEMDOMESPIB]: in experiment [2], the EC50 was 13 nM. The result in experiment [3] and in experiment [4] was Active. For the same molecule, the inhibition entry in experiment [6], in [7] and in experiment [8] was “inactive” throughout. Besides, the “Ratio ED50” value in [9] stood at 14. Besides, the viability at 1 µM in [1] is 95%.
With `CO[C@@H]1[C@@H](O)[C@@H](O)[C@H](Oc2ccc(CCNC(C)=O)c(-c3ccc(O)cc3)c2)OC1(C)C`, the viability at 1 µM in [1] is 67%.
For `CO[C@@H]1[C@@H](O)[C@@H](O)[C@H](Oc2ccc(CCNC(C)=O)c(-c3cccc(C(F)(F)F)c3)c2)OC1(C)C`, in experiment [2], the half-maximal effective concentration (EC50) is 188 nM. Also, the viability at 1 µM in experiment [1] was 83%.
For the molecule `CO[C@@H]1[C@@H](O)[C@@H](O)[C@H](Oc2ccc(CCNC(C)=O)c(-c3ccccc3Cl)c2)OC1(C)C`, the viability at 1 µM in experiment [1] is 71%.
For the molecule `CO[C@@H]1[C@@H](O)[C@@H](O)[C@H](Oc2ccc(CCNC(C)=O)c(-c3cccnc3)c2)OC1(C)C`, the viability at 1 µM in experiment [1] was 61%.
For the molecule `CO[C@@H]1[C@@H](O)[C@@H](O)[C@H](Oc2ccc(CCNC(C)=O)c(-c3cccc(C)c3)c2)OC1(C)C`, the viability at 1 µM in experiment [1] was 82%.
Still for that read-out and setting: the same measure for `CO[C@@H]1[C@@H](O)[C@@H](O)[C@H](Oc2ccc(CCNC(C)=O)c(-c3ccncc3)c2)OC1(C)C`: 81%; for `CO[C@@H]1[C@@H](O)[C@@H](O)[C@H](Oc2ccc(CCNC(C)=O)c(-c3ccccc3)c2)OC1(C)C`: 76%.
